# SIAE inh = human SIAE inhibitors, primary screen, biochemical, fluorescence polarization, FP-Rh probe, 1536-well HTS; Sialate O-acetylesterase (Homo sapiens), Q9HAT2; SIAE FP-Rh probe binding; inhibition, % at 9.66 µM; 0.69% of 370,000 active; AID 1053197, 2014;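 active means inhibition above a cutoff: mean of compounds within the control limits plus 3 SD of those, cut at about 17% in these data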;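 further: 0% = plate median of compound wells and 100% = probe without SIAE protein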
# mABHD4 FP = ABHD4 inhibitors, primary screen, biochemical, fluorescence polarization, mouse. 0.54% of 370,000 active. AID 720543, 2013. (Lyso)-N-acylphosphatidylethanolamine lipase (Mus musculus), Q8VD66. inhibition, % at 8.92 µM. purified mABHD4, FP-Rh probe fluorescence polarization;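 active means inhibition exceeding the mean over every tested compound plus 3 SD, cut at about 30% in these data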;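 further: 0% = plate median of compound wells and 100% = S159A mutant with DMSO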
#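 Assay system: Wild-type mouse ABHD4 protein | Medium: HEPES pH 7.0 buffer, 150 mM NaCl, 0.01% Pluronic F-127 | Incubation: Enzyme–compound pre-incubation 45 min, then probe 60 min, both 25 °C | Technique: Fluorescence polarization with parallel and perpendicular emission, 525/598 nm | Evaluation: % inhibition of FP-Rh probe binding versus controls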
# HTRA1 inhibitor = HTRA1 serine protease inhibitors, primary screen, biochemical, fluorescence polarization, HTS. inhibition, % at 5.96 µM. 0.5% of 340,000 active. recombinant HTRA1, FP-rhodamine activity-based probe; in the data active means inhibition above about 36%;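 further: 0% = enzyme with DMSO and 100% = wells lacking enzyme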
# PRMT1 inh = PRMT1 methyltransferase inhibitors, primary screen, biochemical, fluorescence polarization. Protein arginine N-methyltransferase 1 (Homo sapiens), Q99873. recombinant PRMT1, activity-based probe fluorescence polarization. inhibition, % at 2.79 µM. 1.3% of 370,000 active;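 active means inhibition above about 21% made by adding two undisclosed values, limit read from the data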
# Target sequence (Q99873 whole entry, looked up): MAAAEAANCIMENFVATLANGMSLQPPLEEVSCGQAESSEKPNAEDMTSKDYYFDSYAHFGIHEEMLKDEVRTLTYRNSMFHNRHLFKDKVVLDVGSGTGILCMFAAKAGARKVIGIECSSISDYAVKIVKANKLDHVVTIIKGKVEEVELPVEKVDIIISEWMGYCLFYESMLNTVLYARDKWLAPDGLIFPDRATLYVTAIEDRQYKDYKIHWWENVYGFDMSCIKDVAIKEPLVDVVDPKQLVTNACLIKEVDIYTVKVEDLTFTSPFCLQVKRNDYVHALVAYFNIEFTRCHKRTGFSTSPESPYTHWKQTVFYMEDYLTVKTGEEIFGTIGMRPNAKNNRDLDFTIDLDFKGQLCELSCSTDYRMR
# TCR-CD3 inh = inhibitors of human TCR-CD3 interaction, primary screen, biochemical, fluorescence, TAMRA-labeled TCR probe. T-cell receptor (TCR). inhibition, % at 9.4 µM. 0.37% of 360,000 active. AID 651800, 2012;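 further: recombinant mutant TCR 2C K166C tagged with TAMRA read by polarization; 0% = receptor in buffer alone and 100% = receptor with positive control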
# BSA probe FL = compounds interfering with TAMRA-BSA probe, counter-screen for TCR-CD3 interaction inhibitor project, biochemical, fluorescence, TAMRA-labeled BSA; TAMRA-labeled BSA probe fluorescence counterscreen; inhibition, % at 9.4 µM; 10% of 1,200 active; shares compounds with TCR-CD3 inh; AID 652035, 2013; in the data active means inhibition above about 23%;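 further: 0% = buffer low control and 100% = reference high control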
# TCR-CD3 conf = TCR-CD3 interaction inhibitors, retest, confirmation, biochemical, fluorescence, TAMRA-labeled TCR probe; shares compounds with TCR-CD3 inh; TAMRA-labeled TCR probe fluorescence binding assay; inhibition, % at 9.4 µM; 48% of 1,200 active; AID 652036, 2013
# Starred values were filed as active, the others as inactive; x = no result given. Hits are enriched below; roughly 2.5% of the tested compounds scored in any of these assays. Unless noted, no stated cut-off is given here; in the data, active means inhibition above about 19%; inactive means the rest.
SMILES,SIAE inh,mABHD4 FP,HTRA1 inhibitor,PRMT1 inh,TCR-CD3 inh,BSA probe FL,TCR-CD3 conf
CC(CCc1ccccc1)NC(=O)COC(=O)c1ccc(NC(=O)CC#N)cc1 (stereo unspecified),-35,-6,-21,0,30*,2,3
COc1cc(/C=N/NC(=O)c2cc(O)cc(O)c2)ccc1OC(=O)c1ccccc1,-29,-27,-29,4,20*,-10,26*
COC(=O)c1cccc(Cn2ccc3ccc(-c4ccc5ccn(C(=O)c6ccccc6)c5c4)cc32)c1,-3,-3,x,1,x,x,x
CCCCCCCC[n+]1cccc(C(=O)N(CC)CC)c1,-2,-1,3,-1,4,x,x
CCN(c1ccccc1)S(=O)(=O)c1cc(NC(=O)CSc2n[nH]c(=O)[nH]c2=O)ccc1Cl,-49,-85,-54,1,66*,23*,56*
Oc1ccccc1-c1cnc2cccnn12,4,4,x,-2,24*,-2,-1
CCOc1ccc(-n2c(SCC(=O)Nc3ccc(S(=O)(=O)Nc4cc(C)nc(C)n4)cc3)nnc2-c2cccc(C)c2)cc1,-11,-28,x,-1,x,x,x
O=C(NCc1ccccc1)OC1CCC12CCC(c1ccccc1)CC2 (stereo unspecified),-4,-12,x,-1,x,x,x
Nc1ccc(N(CCO)CCO)cc1,15,22,29,20,27*,19,12
O=[N+]([O-])c1cc(C(F)(F)F)ccc1NC1CCN(Cc2ccccc2)CC1,2,-2,x,-4,39*,10,4
O=C(CNC(=O)c1sc2ccccc2c1Cl)NCc1ccccc1,-2,-6,-10,4,-2,x,x
Cc1[nH]c2ccccc2c1SCC(=O)O,6,0,4,1,5,x,x
CC(=O)Nc1ccc(Br)c2ccccc12,-6,0,3,2,-6,x,x
CC1=CN2C(=N)/C(=C/c3ccc([N+](=O)[O-])o3)C(=O)N=C2S1,6,14,19,21,72*,-16,2
C[C@@H](CCCCC1(C)OCCO1)CCC(=O)N(c1ccccc1)c1ccccc1,2,-4,x,4,x,x,x
CN(Cc1ccco1)S(=O)(=O)c1ccc2c(c1)CCN2C(=O)CC(C)(C)C,1,1,x,0,x,x,x
CCCn1c(N)c(N(CCOC)C(=O)c2cc(-c3ccco3)nc3ccccc23)c(=O)[nH]c1=O,0,4,9,14,5,x,x
COc1ccc(C(=O)NCC(c2ccc3c(c2)OCO3)N2CCN(c3ccc(OC)cc3)CC2)cc1 (stereo unspecified),10,1,-1,6,24*,6,5
O=C(CSc1nnc(-c2ccccn2)n1-c1ccccc1)c1ccc(F)cc1,1,-4,x,2,x,x,x
CCn1c(SCC(=O)Nc2ccc(S(=O)(=O)Nc3cc(C)nc(C)n3)cc2)nc2sc(C)c(C)c2c1=O,-3,0,x,-2,x,x,x
O=C(NNC(=O)c1ccc2ccccc2c1O)NC1CCCCC1,17,6,20,4,20*,-7,21*
CCCCN1CN2Cc3ccc(C)cc3C2CS1(=O)=O (stereo unspecified),-3,-1,x,2,x,x,x
CN(CC(=O)Nc1ccccc1Cl)C(=O)COC(=O)CSc1ccc(F)cc1,-2,-3,3,-5,-3,x,x
FC(F)(F)c1ccc(Cn2ccc3ccc(-c4ccc5ccn(Cc6ccccc6)c5c4)cc32)cc1,3,17,x,3,x,x,x
CCOC(=O)Cn1c(=NC(=O)c2cc(-c3cccs3)nc3ccccc23)sc2cc(S(N)(=O)=O)ccc21,-18,-27,-53,-2,38*,4,21*
SMILES,SIAE inh,mABHD4 FP,HTRA1 inhibitor,PRMT1 inh,TCR-CD3 inh,BSA probe FL,TCR-CD3 conf
C[C@@H]1CN([C@@H](C)CO)C(=O)Cc2cc(NC(=O)Nc3cccc4ccccc34)ccc2O[C@@H]1CN(C)Cc1ccc(C(F)(F)F)cc1,-31,-45,-69,2,11,x,x
C/C(=N\NC(=O)c1nnn(-c2nonc2N)c1CN(C)c1ccccc1)c1ccccc1O,3,-5,29,2,41*,-2,29*
Cc1ccc(C)c(N2CCN(c3nc4ccccc4c(=O)n3Cc3ccccc3)CC2)c1,1,2,-2,-1,5,x,x
O=C(Nc1ccc(Cl)cc1)Nc1ccc(Cl)c(Cl)c1,-29,-35,x,-2,22*,10,19*
O=C(c1cccc(Cl)c1)N1CCCc2ccccc21,-3,-1,-2,-1,28*,28*,16
CC(=O)O[C@@H]1CCC[C@@]2(C(=O)N(Cc3ccccc3)c3ccc(-c4c(C)noc4C)cc32)[C@H]1NC(=O)CCc1ccccc1,-1,-14,x,0,x,x,x
COc1ccc(NC(=O)CSCC(=O)Nc2sccc2C#N)cc1,6,23,11,6,21*,9,5
COC(=O)C1CN(CCc2ccccc2)CCS(=O)(=O)N1Cc1ccc(Cl)cc1 (stereo unspecified),0,-2,x,0,x,x,x
Cc1cc(=O)oc2c(CN3CCC(C)CC3)c(O)c(Cl)cc12,26*,28,11,7,25*,33*,35*
O=C(C1CCC1)n1ccc2ccc(-c3ccc4ccn(Cc5ccccc5)c4c3)cc21,-4,-2,x,-3,x,x,x
O=C1/C(=C\c2cccc([N+](=O)[O-])c2O)SC(=S)N1Cc1ccccc1,-6,-27,9,16,82*,-89,9
CSCCC(NC(=O)c1ccccc1Cl)C(=O)NNC(=O)c1ccccc1O (stereo unspecified),5,6,17,-1,29*,-4,18
Cc1cccc(NC(=O)NNC(=O)c2ccc3ccccc3c2O)c1,17,13,15,1,33*,-8,29*
Cc1ccc(C(=O)NNC(=O)c2ccc3ccccc3c2O)cc1,-2,11,-2,6,43*,-6,34*
COc1ccc(-c2cc(CNc3nc4cc(-c5ccccc5C)sc4c(=O)n3C)on2)cc1,-51,-20,x,1,30*,8,12
O=C(N/N=C/c1c(Cl)nc2ccccn2c1=O)c1cccnc1,-2,13,7,6,29*,-6,6
